Where “and” joins values, the source holds several entries; their conditions need not be identical. Equal entries are not always repeated.
Experiments:
[1] = species: Rattus norvegicus; experiment: tested in the vitamin D-deficient rat for the ability to support intestinal absorption of calcium with compound concentration 325 (pmol/d/7 days) expressed as Serum/Mucosal ratio; type: functional
Outline: (§1)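 Vitamin D-deficient Holtzman weanling rats were kept 1 week on a 0.47% Ca diet, then on a 0.02% Ca diet. They were given intraperitoneal injections daily for 7 days in 0.1 mL of 95:5 propylene glycol/ethanol, with vehicle controls, and killed 24 h after the last dose. Transport was measured by everted sac of the proximal 10 cm of intestine, as the ratio of sac Ca to final medium Ca (S/M). Groups had at least 6 rats; Student's t-test.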

[2] = species: Rattus norvegicus; experiment: tested in the vitamin D-deficient rat for the ability to support intestinal absorption of calcium with compound concentration 65 (pmol/d/7 days) expressed as Serum/Mucosal ratio; type: functional; outline: as §1
[3] = species: Rattus norvegicus; experiment: Bone calcium-mobilizing activity with compound concentration 325 (pmol/d/7 days); type: functional, organism-based; set-up: unit not given here
Outline: (§2)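 Holtzman weanling rats were fed a vitamin D-deficient diet with 0.47% Ca for 1 week, then a 0.02% Ca diet. They received daily intraperitoneal doses in 0.1 mL of 95:5 propylene glycol/ethanol for 7 days; controls got vehicle. Rats were killed 24 h after the last dose. Serum Ca was measured by automatic calcium titrator; on this diet, the rise in serum Ca is taken as bone Ca mobilization. At least 6 rats/group; Student's t-test.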

[4] = species: Rattus norvegicus; experiment: Tested in the vitamin D-deficient rat for the ability to support intestinal absorption of calcium with compound concentration 65 (pmol/d/7 days) expressed as Serum/Mucosal ratio; type: functional
[5] = species: Rattus norvegicus; experiment: Tested in the vitamin D-deficient rat for the ability to support intestinal absorption of calcium with compound concentration 260 (pmol/d/7 days) expressed as Serum/Mucosal ratio; type: functional; outline: as §1
[6] = species: Rattus norvegicus; experiment: Tested in the vitamin D-deficient rat for the ability to support intestinal absorption of calcium with compound concentration 325 (pmol/d/7 days) expressed as Serum/Mucosal ratio; type: functional
[7] = species: Rattus norvegicus; experiment: Tested in the vitamin D-deficient rat for the ability to support intestinal absorption of calcium with compound concentration 130 (pmol/d/7 days) expressed as Serum/Mucosal ratio; type: functional
[8] = species: Rattus norvegicus; experiment: Bone calcium-mobilizing activity with compound concentration 260 (pmol/d/7 days); type: functional, organism-based; outline: as §2
[9] = species: Rattus norvegicus; experiment: Bone calcium-mobilizing activity with concentration 260 (pmol/d/7 days); type: functional, organism-based; outline: as §2
[10] = species: Rattus norvegicus; experiment: Bone calcium-mobilizing activity with compound concentration 130 (pmol/d/7 days); type: functional, organism-based; outline: as §2
[11] = species: Rattus norvegicus; experiment: tested in the vitamin D-deficient rat for the ability to support intestinal absorption of calcium with compound concentration 130 (pmol/d/7 days) expressed as Serum/Mucosal ratio; type: functional; outline: as §1
[12] = species: Rattus norvegicus; experiment: tested in the vitamin D-deficient rat for the ability to support intestinal absorption of calcium with compound concentration 260 (pmol/d/7 days) expressed as Serum/Mucosal ratio; type: functional; outline: as §1
[13] = species: Rattus norvegicus; experiment: Bone calcium-mobilizing activity with compoundm concentration 130 (pmol/d/7 days); type: functional, organism-based; outline: as §2
[14] = species: Rattus norvegicus; experiment: Bone calcium-mobilizing activity with compound concentration 65 (pmol/d/7 days); type: functional, organism-based; outline: as §2

C[C@H](CCCC(C)(C)O)[C@H]1CC[C@H]2/C(=C\C=C3C[C@@H](O)C(O)[C@H](O)C3)CCC[C@]12C (stereo partly specified) [listing 1 of 3 here]
Ratio [1]: 10.8 | Ratio [2]: 5.8

C=C1/C(=C/C=C2/CCCC3(C)C2CCC3[C@H](C)CCCC(C)(C)O)C[C@@H](O)C[C@@H]1O (stereo partly specified)
Serum Ca2+ [3]: 6.8 and 7.1 | Ratio [4]: 8.3 | Ratio [5]: 10.5 | Ratio [6]: 10.5 and 7.8 | Ratio [7]: 8 and 7.1 | Serum Ca2+ [8]: 5.9

C[C@H](CCCC(C)(C)O)[C@H]1CC[C@H]2/C(=C/C=C3C[C@@H](O)C(OCc4ccccc4)[C@H](O)C3)CCC[C@]12C (stereo partly specified)
Serum Ca2+ [9]: 4.6 | Ratio [5]: 11.9

C[C@H](CCCC(C)(C)O)[C@H]1CC[C@H]2/C(=C/C=C3C[C@@H](O)C(OCCCO)[C@H](O)C3)CCC[C@]12C (stereo partly specified) [listing 1 of 3 here]
Serum Ca2+ [3]: 5.8 | Serum Ca2+ [10]: 4.9 | Serum Ca2+ [8]: 4.7

C[C@H](CCCC(C)(C)O)[C@H]1CC[C@H]2/C(=C/C=C3C[C@@H](O)C(OCCCO)[C@H](O)C3)CCC[C@]12C (stereo partly specified) [listing 2 of 3 here]
Ratio [1]: 4.3 | Ratio [11]: 3.5

C[C@H](CCCC(C)(C)O)[C@H]1CC[C@H]2/C(=C/C=C3C[C@@H](O)C(OCCCO)[C@H](O)C3)CCC[C@]12C (stereo partly specified) [listing 3 of 3 here]
Ratio [12]: 5.7

C[C@H](CCCC(C)(C)O)[C@H]1CC[C@H]2/C(=C\C=C3C[C@@H](O)C(O)[C@H](O)C3)CCC[C@]12C (stereo partly specified) [listing 2 of 3 here]
Serum Ca2+ [3]: 4.2 and 4.1 | Serum Ca2+ [13]: 4.1 | Serum Ca2+ [14]: 4.2

C[C@H](CCCC(C)(C)O)[C@H]1CC[C@H]2/C(=C\C=C3C[C@@H](O)C(O)[C@H](O)C3)CCC[C@]12C (stereo partly specified) [listing 3 of 3 here]
Ratio [1]: 5 | Ratio [11]: 5.3

Source: ChEMBL document CHEMBL1127389, “Synthesis and biological activity of 2-hydroxy and 2-alkoxy analogs of 1 alpha,25-dihydroxy-19-norvitamin D3” (1994)
